Test results: ChEMBL document CHEMBL1122782, “Bulky amine analogues of ketoprofen: potent antiinflammatory agents” (J Med Chem, 1984)

Tests used:
Rattus norvegicus [1] = test: Potency relative to phenylbutazone at 0.0014 mM/kg; type: functional
Rattus norvegicus [2] = test: Antiinflammatory efficacy is measured by the percent inhibition of paw volume during the 3 week adjuvant arthritis test at 0.0014 mM/kg (0.50 mg); type: functional
How it was run: (§1)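 Male Sprague-Dawley rats (200–230 g) were used in groups of eight. Each received 0.1 mL of 0.6% M. butyricum in heavy mineral oil into the plantar tissue of one hind paw. Daily oral gavage in 1% gum tragacanth or corn oil-water emulsion began on the injection day and ran 21 days. Total hind paw volume was measured by mercury displacement, and inhibition was taken versus vehicle-treated adjuvant controls.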

Rattus norvegicus [3] = test: Ulcerogenicity was measured in stomach during the 3 week adjuvant arthritis test.(animals with ulcers/animals in test) at 0.008 mM/kg (2.86 mg); type: functional
How it was run: (§2)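 Male Sprague-Dawley rats (200–230 g) were injected in the plantar tissue of one hind paw with 0.1 mL of 0.6% M. butyricum suspension in heavy mineral oil. Daily oral gavage began on the day of adjuvant injection and ran for the 21 days, with drug suspended in 1% gum tragacanth or a corn oil-water emulsion. At the end the rats were sacrificed and the small intestine and stomach were examined for ulcers. Results are given as animals with ulcers/animals tested.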

Rattus norvegicus [4] = test: Antiinflammatory efficacy is measured by the weight gain in rats during the 3 week adjuvant arthritis test at 0.0014 mM/kg (0.50 mg); type: functional
How it was run: (§3)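 Rats were adjuvant-injected (M. butyricum in mineral oil, one hind paw) or given a mineral-oil placebo. They were dosed by gavage daily for 21 days from the injection day, with vehicle only for both control groups, then weighed at the end. Weight gain % = (treated − adjuvant control)/(negative control − adjuvant control) × 100.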

Rattus norvegicus [5] = test: Antiinflammatory efficacy is measured by the weight gain in rats during the 3 week adjuvant arthritis test at 0.008 mM/kg (2.86 mg); type: functional; how it was run: as §3
Rattus norvegicus [6] = test: Antiinflammatory efficacy is measured by the weight gain in rats during the 3 week adjuvant arthritis test at 0.011 mM/kg (3.94 mg); type: functional; how it was run: as §3
Rattus norvegicus [7] = organism: Rattus norvegicus; test: Compound was evaluated for highest non-ulcerogenic dose (less than 50% ulcer incidence); type: functional; conditions: read-out: ED50
How it was run: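 Taken from the 21-day adjuvant arthritis test in male Sprague-Dawley rats dosed orally each day from the day of adjuvant injection. Small intestines and stomachs were examined for ulceration at the end. The value is the highest dose giving less than 50% ulcer incidence.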

Rattus norvegicus [8] = test: Ulcerogenicity was measured in intestine during the 3 week adjuvant arthritis test.(animals with ulcers/animals in test) at 0.008 mM/kg (2.86 mg); type: functional; how it was run: as §2
Rattus norvegicus [9] = test: Ulcerogenicity was measured in intestine during the 3 week adjuvant arthritis test.(animals with ulcers/animals in test) at 0.0014 mM/kg (0.50 mg); type: functional; how it was run: as §2
Rattus norvegicus [10] = test: Ulcerogenicity was measured in stomach during the 3 week adjuvant arthritis test.(animals with ulcers/animals in test) at 0.0014 mM/kg (0.50 mg); type: functional; how it was run: as §2
Rattus norvegicus [11] = test: The percent inhibition was calculated from the average differences in hind paw volume between the adjuvant injected controls and the adjuvant-injected medicated rats at 0.08 mmol/kg; 50-59; type: functional
Rattus norvegicus [12] = test: The mean increase in paw volume was compared between drug treated groups and placebo to calculate the percent inhibition in rats at 0.02 mmol/kg by carrageenan Edema Assay; 0-19; type: functional
Rattus norvegicus [13] = test: Potency relative to phenylbutazone at 0.005 mM/kg; type: functional
Rattus norvegicus [14] = test: Antiinflammatory efficacy is measured by the percent inhibition of paw volume during the 3 week adjuvant arthritis test at 0.005 mM/kg (2.02 mg); type: functional; how it was run: as §1
Rattus norvegicus [15] = test: Antiinflammatory efficacy is measured by the weight gain in rats during the 3 week adjuvant arthritis test at 0.02 mM/kg (8.07 mg); type: functional; how it was run: as §3
Rattus norvegicus [16] = test: Antiinflammatory efficacy is measured by the percent inhibition of paw volume during the 3 week adjuvant arthritis test at 0.08 mM/kg (32.3 mg); type: functional; how it was run: as §1
Rattus norvegicus [17] = test: Ulcerogenicity was measured in intestine during the 3 week adjuvant arthritis test, no of animals with ulcers out of 15 animals tested at 0.08 mM/kg (32.3 mg) was reported; type: functional
How it was run: (§4)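 In the 21-day adjuvant arthritis model, male Sprague-Dawley rats (200–230 g) received an M. butyricum mineral-oil suspension into one hind paw. They were dosed daily by gavage from the day of injection. At the end of the study the rats were killed, and the small intestines were examined for ulcers. Results are given as the number of ulcerated animals over the number tested.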

Rattus norvegicus [18] = test: Ulcerogenicity was measured in intestine during the 3 week adjuvant arthritis test, no of animals with ulcers out of 4 animals tested at 0.02 mM/kg (8.07 mg) was reported; type: functional; how it was run: as §4
Rattus norvegicus [19] = test: Antiinflammatory efficacy is measured by the weight gain in rats during the 3 week adjuvant arthritis test at 0.005 mM/kg (2.02 mg); type: functional; how it was run: as §3
Rattus norvegicus [20] = organism: Rattus norvegicus; test: Effective Dose 50 is the amount of material required to produce effect in 50% of an animal population; type: functional
Rattus norvegicus [21] = test: Ulcerogenicity was measured in stomach during the 3 week adjuvant arthritis test, no of animals with ulcers out of 4 animals tested at 0.02 mM/kg (8.07 mg) was reported; type: functional; how it was run: as §2
Mus musculus = organism: Mus musculus; test: Effective Dose 50 is the amount of material required to elicit analgesic effect in 50% of an animal population
Rattus norvegicus [22] = test: The mean increase in paw volume was compared between drug treated groups and placebo to calculate the percent inhibition in rats at 0.02 mmol/kg by carrageenan Edema Assay; 30-39; type: functional; conditions: Rattus norvegicus
Rattus norvegicus [23] = test: Ulcerogenicity was measured in intestine during the 3 week adjuvant arthritis test, no of animals with ulcers out of tested animals at 0.16 mM/kg (64.6 mg) was reported; Toxic; type: functional, organism-based; how it was run: as §2
Rattus norvegicus [24] = test: Antiinflammatory efficacy is measured by the percent inhibition of paw volume during the 3 week adjuvant arthritis test at 0.02 mM/kg (8.07 mg); type: functional; how it was run: as §1
Rattus norvegicus [25] = test: The percent inhibition was calculated from the average differences in hind paw volume between the adjuvant injected controls and the adjuvant-injected medicated rats at 0.08 mmol/kg; 80-89; type: functional
Rattus norvegicus [26] = test: Antiinflammatory efficacy is measured by the weight gain in rats during the 3 week adjuvant arthritis test at 0.08 mM/kg (32.3 mg); type: functional; how it was run: as §3
Rattus norvegicus [27] = test: Ulcerogenicity was measured in stomach during the 3 week adjuvant arthritis test, no of animals with ulcers out of 15 animals tested at 0.08 mM/kg (32.3 mg) was reported; type: functional; how it was run: as §2

COc1ccc2c(c1)c(CC(=O)O)c(C)n2C(=O)c1ccc(Cl)cc1 [INDOMETHACIN]
Potency (Rattus norvegicus [1]): 20% | Inhibition (Rattus norvegicus [2]): 63% | Ulcerogenic index (Rattus norvegicus [3]): 5 | Weight gain (Rattus norvegicus [4]): 14% | Weight gain (Rattus norvegicus [5]): 48% | Weight gain (Rattus norvegicus [6]): 38% | highest non-ulcerogenic dose (Rattus norvegicus [7]): 0.4 µmol/kg | Ulcerogenic index (Rattus norvegicus [8]): 17 | Ulcerogenic index (Rattus norvegicus [9]): 3 | Ulcerogenic index (Rattus norvegicus [10]): 6

CC1CCCC(C)N1CCc1cccc(C(O)c2ccccc2)c1 (stereo not drawn)
inhibition in vivo at 80 µmol/kg (Rattus norvegicus [11]): 50% | inhibition in vivo at 20 µmol/kg (Rattus norvegicus [12]): 0%

CC(CN1CCCCC1CC1CCCCC1)c1cccc(C(=O)c2ccccc2)c1 (stereo not drawn)
Relative potency (Rattus norvegicus [13]): 8.7% | Inhibition (Rattus norvegicus [14]): 56% | Weight gain (Rattus norvegicus [15]): 55% | Inhibition (Rattus norvegicus [16]): 90% | Ulcerogenic index (Rattus norvegicus [17]): 4 | Ulcerogenic index (Rattus norvegicus [18]): 1 | Weight gain (Rattus norvegicus [19]): 27% | ED50 (Rattus norvegicus [20]): 3 µmol/kg | Ulcerogenic index (Rattus norvegicus [21]): 0 | ED50 (Mus musculus): 55 mg/kg | inhibition in vivo at 20 µmol/kg (Rattus norvegicus [22]): 30% | Ulcerogenic index (Rattus norvegicus [23]): Toxic | Inhibition (Rattus norvegicus [24]): 79% | inhibition in vivo at 80 µmol/kg (Rattus norvegicus [25]): 80% | Weight gain (Rattus norvegicus [26]): 82% | Ulcerogenic index (Rattus norvegicus [27]): 1
